In series [1] the target is T1, monoamine oxidase (bovine plasma amine oxidase) (Bos taurus, UniProt P21398+P56560).
T1 sequence (P56560 whole entry): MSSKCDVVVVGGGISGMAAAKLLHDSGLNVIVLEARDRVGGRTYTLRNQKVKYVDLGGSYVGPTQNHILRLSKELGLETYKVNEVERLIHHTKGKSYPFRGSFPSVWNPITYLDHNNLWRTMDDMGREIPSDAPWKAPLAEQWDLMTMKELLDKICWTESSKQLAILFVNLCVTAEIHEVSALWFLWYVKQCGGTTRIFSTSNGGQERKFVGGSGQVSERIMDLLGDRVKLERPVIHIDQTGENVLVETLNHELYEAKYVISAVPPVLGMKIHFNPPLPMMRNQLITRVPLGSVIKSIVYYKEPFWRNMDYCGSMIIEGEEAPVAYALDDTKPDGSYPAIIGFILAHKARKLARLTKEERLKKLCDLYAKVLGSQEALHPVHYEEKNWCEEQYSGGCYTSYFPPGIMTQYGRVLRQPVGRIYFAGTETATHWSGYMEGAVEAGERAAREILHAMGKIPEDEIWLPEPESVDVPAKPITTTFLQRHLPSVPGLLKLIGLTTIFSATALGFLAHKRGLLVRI
T1 sequence (P21398 whole entry): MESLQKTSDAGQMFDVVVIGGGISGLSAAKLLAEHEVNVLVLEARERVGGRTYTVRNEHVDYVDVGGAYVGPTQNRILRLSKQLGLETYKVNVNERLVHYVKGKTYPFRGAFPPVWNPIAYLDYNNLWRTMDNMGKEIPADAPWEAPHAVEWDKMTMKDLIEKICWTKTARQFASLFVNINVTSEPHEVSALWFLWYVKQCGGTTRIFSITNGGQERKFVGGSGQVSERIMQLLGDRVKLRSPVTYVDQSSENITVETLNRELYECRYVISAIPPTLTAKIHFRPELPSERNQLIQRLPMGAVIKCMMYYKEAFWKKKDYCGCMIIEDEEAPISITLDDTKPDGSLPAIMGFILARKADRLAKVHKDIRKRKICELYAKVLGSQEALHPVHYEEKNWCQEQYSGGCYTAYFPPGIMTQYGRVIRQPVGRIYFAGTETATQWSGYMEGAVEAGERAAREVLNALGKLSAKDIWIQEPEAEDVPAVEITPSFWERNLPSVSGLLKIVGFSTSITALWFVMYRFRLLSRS
In words: In vitro bovine plasma monoamine oxidase deamination with semicarbazide. Particulars: cattle, with semicarbazide (concentration not stated), read-out: MAO deamination. It counts as cell-free. Put shortly:
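Amines at 50 μM in 0.1 M phosphate buffer, pH 7.4, with 0.01 unit bovine plasma MAO and 50 μM semicarbazide, in duplicate, 1 h at 37 °C. Stopped with 0.5 N NaOH, internal standard added, extracted into CH2Cl2. Remaining amine measured by GC as heptafluorobutyryl derivatives, quantitated by peak-height ratio against enzyme-free standards.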

The species entered for the next series is Homo sapiens. As to the kind of experiment: Compound was tested for the psychotropic effect in human (activity is expressed in mescaline unit). The format is functional. In a few lines: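 Healthy adult volunteers (32–65 y, experienced with psychotropic drugs) received the hydrochloride orally. Dosing began at 2 mg and rose in small increments (1.6:1) at trials spaced about 1 week apart until an effective level was found. Mescaline units are the effective dose of mescaline divided by that of the compound, both determined in man. A "less than" value means no activity at doses that would give that MU.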

Series [2] deals with T1, monoamine oxidase (bovine plasma amine oxidase). As to the kind of experiment: In vitro bovine plasma monoamine oxidase deamination without semicarbazide. Particulars: cattle, read-out: MAO deamination. The format is cell-free. Put shortly: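 Amines at 50 μM in 0.1 M phosphate buffer, pH 7.4, with 0.01 unit bovine plasma MAO, no semicarbazide, in duplicate, 1 h at 37 °C. Stopped with 0.5 N NaOH, internal standard added, extracted into CH2Cl2. Remaining amine measured by GC (OV-101, 185 °C) as heptafluorobutyryl derivatives, quantitated by peak-height ratio against standards prepared without enzyme.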

`COc1ccc(CCN)cc1OC`: the figures for the metabolised in series [1] and in series [2] were 16% and 64%, respectively. Further, the Human potency in the series listed under Homo sapiens was less than 1 MU.

Consider `COc1cc(CCN)cc(SC)c1OC`, for which the Human potency in the series filed under Homo sapiens is 6 MU. The metabolised in series [2] worked out at 60%.

The compound `COc1c(CCN)ccc(SC)c1OC` registered a Human potency in the series filed under Homo sapiens of less than 2 MU. Moreover, the metabolised in series [2] came out at 40%.

`COc1ccc(CCN)c(OC)c1SC` showed a Human potency in the series filed under Homo sapiens of less than 2 MU. In addition, in series [2], the metabolised came out at 31%.

Consider `COc1cc(CCN)cc(OC)c1SC`, for which the Human potency in the series listed under Homo sapiens was determined as 12 MU. In addition, the metabolised in series [2] came to 56%.

For the compound `COc1ccc(CCN)c(OC)c1OC`, the metabolised came to 4% in series [1] and 55% in series [2]. In the series listed under Homo sapiens, this compound showed a Human potency of less than 1 MU.

As to `COc1ccc(CCN)c(SC)c1OC`, the metabolised in series [1] is 10%; in series [2], 78%. This compound displayed a Human potency in the series filed under Homo sapiens of less than 2 MU.

As to `COc1cc(CCN)cc(OC)c1OC` [MESCALINE], the metabolised in series [1] stood at 1%; in series [2], 21%. For the same compound, the Human potency in the series listed under Homo sapiens is recorded as 1 MU.
